Results as given in article PMC9543358 (British Journal of Clinical Pharmacology, 2022).

Assays:
[1] = Population pharmacokinetic model of cabotegravir plasma concentrations; format: in vivo, human; conditions: for IIV of CL/F / IIV of F1 / IIV of KALA / IIV of KAoral / IIV of V2/F: interindividual variability; for Smoke on CL/F (fractional change of CL/F in current smokers): current smoker
Procedure, shortened: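 Human plasma concentrations (23 926 from 1647 adults, HIV‑1‑infected and uninfected, 16 phase 1–3 studies; oral 10–60 mg, IM 200–800 mg) of the test compound were fitted in NONMEM (FOCE with interaction). The model was two‑compartment with first‑order oral and IM absorption and elimination, with a weight power function (shared exponents) on clearances and volumes. BQL data were handled by likelihood, with IOV on KALA/F1.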

[2] = cited from earlier work
[3] = test system: albumin in human plasma; conditions: cited from earlier work
[4] = test system: HIV; conditions: cited from earlier work
[5] = cited from earlier work; remark: listed apart in the source
[6] = cited from earlier work; remark: listed apart in the source
[7] = base model, typical subject of 76.6 kg

## C[C@H]1CO[C@@H]2Cn3cc(C(=O)NCc4ccc(F)cc4F)c(=O)c(O)c3C(=O)N12 [CAB, Cabotegravir]
[1]; base model
  IIV of CL/F: 24.9%
  IIV of F1: 17.2%
  IIV of KALA: 71.4%
  IIV of KAoral: 61.4%
  IIV of V2/F: 22.6%
[1]; base model, power function of baseline body weight
  BWT on V2/F and V3/F (exponent): 0.675
[1]; [7]
  CL/F, apparent central clearance: 0.16 L/h
  KALA, absorption rate constant for LA IM injection: 0.000642 h⁻¹
  KAoral, absorption rate constant for oral tablet: 1.12 h⁻¹
[1]; covariate evaluation, final model
  race and age as covariates of PK: not significant covariates
[1]; final model
  BWT on V2/F and V3/F (exponent): 0.702
  KALA lower in females than males: 50.9%
  KALA lower in subjects with BMI of 32.5 kg/m^2 (90th percentile) than BMI of 20.9 kg/m^2 (10th percentile): 28.6%
  KAoral, absorption rate constant for oral tablet: 1.41 h⁻¹
  Smoke on CL/F (fractional change of CL/F in current smokers): 17.4%
  IIV of CL/F: 23.3%
  IIV of F1: 17.4%
  IIV of KALA: 57.9%
  IIV of KAoral: 89.4%
  IIV of V2/F: 20.3%
[1]; final model, BMI/25.4
  BMI exponent on KALA: −0.766
[1]; final model, BWT 76.6 kg, not current smoker
  CL/F, apparent central clearance: 0.151 L/h
[1]; final model, listed as cabotegravir
  Smoke on CL/F (fractional change of CL/F in current smokers): 17.4%
[1]; final model, female vs male
  Female on KALA (fractional change): −50.9%
[1]; final model, male, unsplit injection, BMI 25.4, needle length 1.5 inch
  KALA, absorption rate constant for LA IM injection: 0.000733 h⁻¹
[1]; final model, needle length/1.5 inch
  NDL exponent on KALA: 0.478
[1]; human, plasma, other: oral tablet and LA IM injection, modelled together, V2/F, apparent central compartment volume of distribution, base model, typical subject of 76.6 kg
  Vd/F: 5.5 L
[1]; oral 10 to 60 mg, LA 200 to 800 mg
  dose proportionality of exposure: dose proportional
[2]; following oral dosing
  apparent clearance: 0.21 L/h
  apparent volume of distribution: 12.3 L
[2]; hepatic metabolism
  route of elimination: hepatic metabolism via UGT1A1 with a minor component by UGT1A9
[3]
  binding in human plasma (primarily to albumin): > 99%
[4]
  PA‐IC90, in vitro protein‐adjusted concentration resulting in 90% of the maximum inhibition of viral growth: 0.166 µg/mL
[5]
  permeability classification: high permeability
  solubility classification: low solubility

## C[C@@H]1CCO[C@H]2Cn3cc(C(=O)NCc4ccc(F)cc4F)c(=O)c(O)c3C(=O)N12 [DTG, dolutegravir]
[6]
  CL/F higher in current smokers: 16%
  estimated absolute oral bioavailability higher in females than in males: 21%
